Experimental data: ChEMBL document CHEMBL1127338, “Synthesis and antifungal activity of 1,3,2-benzodithiazole S-oxides” (J Med Chem, 1994)
Converted amounts (≈) assume the structure as drawn.

Legend:
Candida albicans [1] = test: Antifungal activity against Candida albicans 10231 strain; type: functional
Method in brief: (§1)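 MIC determined by microtiter broth dilution in yeast nitrogen base with 0.05% glucose. Inoculum came from an overnight plate culture, at a final 5×10^4 cfu/mL. Plates were incubated at 35 °C for 24-48 h. MIC was taken as the lowest drug concentration completely inhibiting visible growth. 10231, 442 and 579A are clinical isolates; 38247 is a nonclinical amphotericin-resistant strain.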

Candida albicans [2] = test: Antifungal activity against Candida albicans 579A strain; type: functional; method in brief: as §1
Candida albicans [3] = test: Antifungal activity against Candida albicans 38247 strain; type: functional; method in brief: as §1
Candida albicans [4] = test: Antifungal activity against Candida albicans CCH442 strain; type: functional; method in brief: as §1
Rattus norvegicus [5] = test: % of the total radioactive dose of compound present in the 0-24 hour urine after a single 5 mg/kg dose administered intravenously in rats; type: ADME, organism-based; set-up: dose 5 mg/kg, route intravenous; details: in vivo, iv
Method in brief: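 14C-benzylic-labelled compound mixed with unlabelled material, given once iv at 5 mg/kg (~15 μCi per rat) as a 5 mg/mL solution in ethanol/propylene glycol/saline (20:35:45). Urine and feces collected daily for 3 days from two rats. Duplicate urine aliquots counted by liquid scintillation with quench correction. Fecal homogenates oxidized to 14CO2 before counting.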

Rattus norvegicus [6] = test: plasma concentration of total radio activity 30 minutes after intravenous administration in rats; type: ADME, organism-based; details: in vivo, 0.5 h
Method in brief: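 Rats given a single 5 mg/kg iv dose of 14C-labelled compound (~15 μCi each) in ethanol/propylene glycol/saline (20:35:45). At 30 min, one male and two female rats were anesthetized with CO2 and bled by cardiac puncture. Plasma was separated from heparinized blood by centrifugation at 4 °C for 15 min. Duplicate aliquots were counted by liquid scintillation with quench correction.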

| MIC (Candida albicans [1]) | MIC (Candida albicans [2]) | MIC (Candida albicans [3]) | MIC (Candida albicans [4]) | Excretion (Rattus norvegicus [5]) | Plasma concentration (Rattus norvegicus [6]) | Structure (SMILES) |
| --- | --- | --- | --- | --- | --- | --- |
| 0.78 µg/mL (≈ 2.62 µM) | 0.78 µg/mL (≈ 2.62 µM) | 1.56 µg/mL (≈ 5.25 µM) | 1.56 µg/mL (≈ 5.25 µM) | – | – | [O-][S+]1c2ccccc2SN1Cc1c(F)cccc1F (stereo not drawn) |
| 1.56 µg/mL (≈ 5.25 µM) | 1.56 µg/mL (≈ 5.25 µM) | 3.12 µg/mL (≈ 10.5 µM) | 1.56 µg/mL (≈ 5.25 µM) | – | – | [O-][S+]1c2ccccc2SN1Cc1ccc(F)c(F)c1 (stereo not drawn) |
| 0.78 µg/mL (≈ 2.79 µM) | 0.78 µg/mL (≈ 2.79 µM) | 1.56 µg/mL (≈ 5.58 µM) | 0.78 µg/mL (≈ 2.79 µM) | – | – | [O-][S+]1c2ccc(F)cc2SN1Cc1ccccc1 (stereo not drawn) |
| 0.78 µg/mL (≈ 2.83 µM) | 0.78 µg/mL (≈ 2.83 µM) | 1.56 µg/mL (≈ 5.66 µM) | 1.56 µg/mL (≈ 5.66 µM) | – | – | Cc1cccc2c1[S+]([O-])N(Cc1ccccc1)S2 (stereo not drawn) |
| – | – | – | – | 88% | 4.6 ug equiv ml-1 | [O-][S+]1c2ccccc2SN1Cc1ccccc1 (stereo not drawn) |
| 1.56 µg/mL (≈ 5.66 µM) | 1.56 µg/mL (≈ 5.66 µM) | 3.12 µg/mL (≈ 11.3 µM) | 1.56 µg/mL (≈ 5.66 µM) | – | – | CC(c1ccccc1)N1Sc2ccccc2[S+]1[O-] (stereo not drawn) |
| 12.5 µg/mL (≈ 35.6 µM) | 12.5 µg/mL (≈ 35.6 µM) | 3.12 µg/mL (≈ 8.88 µM) | 12.5 µg/mL (≈ 35.6 µM) | – | – | COc1cc(CN2Sc3ccccc3[S+]2[O-])cc(OC)c1OC (stereo not drawn) |
| 3.12 µg/mL (≈ 10 µM) | 3.12 µg/mL (≈ 10 µM) | 12.5 µg/mL (≈ 40.1 µM) | 6.25 µg/mL (≈ 20.1 µM) | – | – | [O-][S+]1c2ccccc2SN1Cc1ccc2ccccc2c1 (stereo not drawn) |
| 0.78 µg/mL (≈ 2.68 µM) | 0.78 µg/mL (≈ 2.68 µM) | 3.12 µg/mL (≈ 10.7 µM) | 0.78 µg/mL (≈ 2.68 µM) | – | – | COc1ccc2c(c1)SN(Cc1ccccc1)[S+]2[O-] (stereo not drawn) |
| 12.5 µg/mL (≈ 45.4 µM) | 12.5 µg/mL (≈ 45.4 µM) | 25 µg/mL (≈ 90.8 µM) | 25 µg/mL (≈ 90.8 µM) | – | – | Cc1cccc2c1SN(Cc1ccccc1)[S+]2[O-] (stereo not drawn) |
| 100 µg/mL (≈ 362 µM) | 100 µg/mL (≈ 362 µM) | 100 µg/mL (≈ 362 µM) | 100 µg/mL (≈ 362 µM) | – | – | [O-][S+]1c2ccccc2SN1CCc1ccncc1 (stereo not drawn) |
| 25 µg/mL (≈ 88.2 µM) | 100 µg/mL (≈ 353 µM) | 25 µg/mL (≈ 88.2 µM) | 25 µg/mL (≈ 88.2 µM) | – | – | [O-][S+]1c2ccccc2SN1c1ccc(F)c(F)c1 (stereo not drawn) |

The next lines start with the compound.

| Structure (SMILES) | MIC (Candida albicans [1]) | MIC (Candida albicans [2]) | MIC (Candida albicans [3]) | MIC (Candida albicans [4]) | Excretion (Rattus norvegicus [5]) | Plasma concentration (Rattus norvegicus [6]) |
| --- | --- | --- | --- | --- | --- | --- |
| CCC(CC)N1Sc2ccccc2[S+]1[O-] (stereo not drawn) | 100 µg/mL (≈ 414 µM) | 100 µg/mL (≈ 414 µM) | 50 µg/mL (≈ 207 µM) | 100 µg/mL (≈ 414 µM) | – | – |
| [O-][S+](c1ccccc1)N(Cc1ccccc1)Sc1ccccc1 (stereo not drawn) | > 100 µg/mL | > 100 µg/mL | 50 µg/mL (≈ 147 µM) | > 100 µg/mL | – | – |
| CC(C)(C)CCN1Sc2ccccc2[S+]1[O-] (stereo not drawn) | 1.56 µg/mL (≈ 6.11 µM) | 3.12 µg/mL (≈ 12.2 µM) | – | 1.56 µg/mL (≈ 6.11 µM) | – | – |
| Cc1ccc(C)c2c1SN(Cc1ccccc1)[S+]2[O-] (stereo not drawn) | 1.56 µg/mL (≈ 5.39 µM) | 3.12 µg/mL (≈ 10.8 µM) | 25 µg/mL (≈ 86.4 µM) | 3.12 µg/mL (≈ 10.8 µM) | – | – |
| CCCCCCCCCCCCCCCCN1Sc2ccccc2[S+]1[O-] (stereo not drawn) | > 100 µg/mL | > 100 µg/mL | > 100 µg/mL | > 100 µg/mL | – | – |
| CCCCCCCC/C=C/CCCCCCCCN1Sc2ccccc2[S+]1[O-] (stereo not drawn) | 100 µg/mL (≈ 237 µM) | 100 µg/mL (≈ 237 µM) | > 100 µg/mL | > 100 µg/mL | – | – |
| c1ccc(CN2Sc3ccccc3S2)cc1 | 6.25 µg/mL (≈ 25.5 µM) | 6.25 µg/mL (≈ 25.5 µM) | 25 µg/mL (≈ 102 µM) | 12.5 µg/mL (≈ 50.9 µM) | – | – |
| [O-][S+]1c2ccccc2SN1c1ccc2c(c1)OCO2 (stereo not drawn) | 12.5 µg/mL (≈ 42.9 µM) | 25 µg/mL (≈ 85.8 µM) | 25 µg/mL (≈ 85.8 µM) | 25 µg/mL (≈ 85.8 µM) | – | – |
| [O-][S+]1c2c(F)c(F)c(F)c(F)c2SN1Cc1ccccc1 (stereo not drawn) | 6.25 µg/mL (≈ 18.8 µM) | 6.25 µg/mL (≈ 18.8 µM) | 12.5 µg/mL (≈ 37.5 µM) | 12.5 µg/mL (≈ 37.5 µM) | – | – |
| COCC(Cc1ccccc1)N1Sc2ccccc2[S+]1[O-] (stereo not drawn) | 3.12 µg/mL (≈ 9.77 µM) | 3.12 µg/mL (≈ 9.77 µM) | 3.12 µg/mL (≈ 9.77 µM) | 3.12 µg/mL (≈ 9.77 µM) | – | – |
| CCCN1Sc2ccccc2S1 | 3.12 µg/mL (≈ 15.8 µM) | 3.12 µg/mL (≈ 15.8 µM) | 25 µg/mL (≈ 127 µM) | 12.5 µg/mL (≈ 63.3 µM) | – | – |
| [O-][S+]1c2c(F)c(F)c(N3CCOCC3)c(F)c2SN1Cc1ccccc1 (stereo not drawn) | 50 µg/mL (≈ 125 µM) | 25 µg/mL (≈ 62.4 µM) | 12.5 µg/mL (≈ 31.2 µM) | 50 µg/mL (≈ 125 µM) | – | – |
| c1ccc2c(c1)SN(C1CC1)S2 | 25 µg/mL (≈ 128 µM) | 25 µg/mL (≈ 128 µM) | 50 µg/mL (≈ 256 µM) | 50 µg/mL (≈ 256 µM) | – | – |
| [O-][S+]1c2ccccc2SN1C12CC3CC(CC(C3)C1)C2 (stereo not drawn) | 6.25 µg/mL (≈ 20.5 µM) | 12.5 µg/mL (≈ 40.9 µM) | 50 µg/mL (≈ 164 µM) | 25 µg/mL (≈ 81.8 µM) | – | – |
| [O-][S+]1c2ccccc2SN1C(c1ccccc1)c1ccccc1 (stereo not drawn) | 25 µg/mL (≈ 74.1 µM) | 6.25 µg/mL (≈ 18.5 µM) | 25 µg/mL (≈ 74.1 µM) | 12.5 µg/mL (≈ 37 µM) | – | – |
| [O-][S+]1c2ccccc2SN1CC1CCCCC1 (stereo not drawn) | 1.56 µg/mL (≈ 5.83 µM) | 1.56 µg/mL (≈ 5.83 µM) | 3.12 µg/mL (≈ 11.7 µM) | 1.56 µg/mL (≈ 5.83 µM) | – | – |
| C[C@@H]1[C@H](O)[C@@H](C)/C=C/C=C/C=C/C=C/C=C/C=C/C=C/[C@H](O[C@@H]2O[C@H](C)[C@@H](O)[C@H](N)[C@@H]2O)C[C@@H]2O[C@](O)(C[C@@H](O)C[C@@H](O)[C@H](O)CC[C@@H](O)C[C@@H](O)CC(=O)O[C@H]1C)C[C@H](O)[C@H]2C(=O)O [AMPHOTERICIN B] | 1.56 µg/mL (≈ 1.69 µM) | 1.56 µg/mL (≈ 1.69 µM) | 25 µg/mL (≈ 27.1 µM) | 0.78 µg/mL (≈ 0.844 µM) | – | – |
